LMPTP inh: blocks human LMPTP phosphatase; 360,000 compounds, 0.22% hits; inhibition, % at 20 µM; recombinant LMPTP-A, OMFP fluorogenic substrate, fluorescence intensity;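 active = compounds that cut the enzyme signal by at least half of the control window in the single-dose screen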;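 also: plate controls were DMSO wells with enzyme plus substrate for no effect and substrate without enzyme for full effect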
Target sequence (P24666 whole entry, looked up): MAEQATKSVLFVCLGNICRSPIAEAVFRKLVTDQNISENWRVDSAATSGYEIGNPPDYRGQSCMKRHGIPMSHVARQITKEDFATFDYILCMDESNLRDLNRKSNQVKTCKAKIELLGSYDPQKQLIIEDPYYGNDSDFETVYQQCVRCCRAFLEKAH
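Assay system: LMPTP-A, protein tyrosine phosphatase of low molecular weight / Medium: pH 6.0 Bis-Tris buffer with DTT and Triton X-100 / Schedule: 50 min enzyme reaction at room temperature, protected from light / Measured by: endpoint fluorescence intensity from OMFP dephosphorylation / Read-out basis: % inhibition relative to no-enzyme and uninhibited control wells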
SUMO1 PPI mod: modulators of human SUMO1-mediated protein-protein interactions; SUMO1 binding to a labelled peptide, TR-FRET, 1 h; inhibition, % at 20 µM; 360,000 compounds, 0.33% hits; in the data active = inhibition above about 37%
Target sequence (P63165 whole entry, looked up): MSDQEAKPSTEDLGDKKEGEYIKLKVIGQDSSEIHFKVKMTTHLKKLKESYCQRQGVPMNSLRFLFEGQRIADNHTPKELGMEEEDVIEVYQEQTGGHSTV
STEP block: inhibitors of human striatal-enriched phosphatase STEP. recombinant STEP, OMFP fluorogenic substrate, fluorescence. P54829. inhibition, % at 20 µM. 360,000 compounds, 0.25% hits. AID 588621;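 active = inhibition at 20 µM, scaled per plate between control wells, above about 37%, limit read from the data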;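 also: 0% = DMSO with enzyme and substrate and 100% = substrate only without enzyme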
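Material: STEP (striatal-enriched tyrosine phosphatase) enzyme, cell-free; Compound dosing: 20 µM single dose in 1% DMSO; Technique: fluorescence read at 480 nm ex / 540 nm em; Times: reaction 20 min, ambient temperature; Medium: 50 mM Bis-Tris pH 6.0 with 2.5 mM DTT and 0.005% Tween 20; Also added: OMFP at 25 µM.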
DNMT1 inh: blocks human DNA methyltransferase DNMT1; P26358; 360,000 compounds, 0.83% hits; DNMT1 molecular beacon, Hinp1I cleavage, fluorescence; inhibition (reported as % activation of signal), % at 10 µM; in the data active = inhibition above about 50%
Scp1 inh: blocks human Scp-1 phosphatase activity. Q9GZU7. inhibition, % at 20 µM. 340,000 compounds, 0.88% hits. Recombinant Scp1, phosphopeptide, malachite green phosphate absorbance;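 active = inhibition above about 50% at 20 µM, limit read from the data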;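 also: plate controls were DMSO wells with enzyme for no effect and wells lacking enzyme for full effect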
Target sequence (Q9GZU7 76-261 limits assumed): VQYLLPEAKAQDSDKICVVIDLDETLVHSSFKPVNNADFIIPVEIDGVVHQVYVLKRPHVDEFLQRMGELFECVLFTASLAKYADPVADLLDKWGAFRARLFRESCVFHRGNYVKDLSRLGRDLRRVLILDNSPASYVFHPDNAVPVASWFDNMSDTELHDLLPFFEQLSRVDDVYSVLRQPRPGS
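Test system: SCP-1 phosphatase catalytic domain, residues 76-261; measured by: colorimetric phosphate reagent with accelerator and stabiliser, absorbance at 630 nm; timing: enzyme reaction 45 min at room temperature, colour 5 min, stabilisation 30 min; also added: Phosphorylated 17-residue peptide substrate; compound dosing: one concentration, 20 µM, with 1.0% DMSO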
NadD inh: NadD (S. aureus) enzyme inhibition; purified NadD enzyme, colorimetric absorbance read-out; inhibition, % at 20 µM; 360,000 compounds, 0.78% hits; in the data active = inhibition above about 26%
Numbers without * were called inactive; · = no result given. Rows were chosen to be rich in hits. Some 2.4% of all compounds tested hit in one or more screens of this group.

SMILES | LMPTP inh | SUMO1 PPI mod | STEP block | DNMT1 inh | Scp1 inh | NadD inh
Cc1cc(C)c(-c2nc3ccccc3s2)[nH]1 | 2 | -17 | -4 | -7 | 2 | 5
O=C(CSc1nnc(SCc2ccccc2)s1)N/N=C/c1c[nH]c2ccccc12 | 12 | 75* | 4 | 4 | -2 | -5
Oc1ccccc1/C=N/Nc1cc(N2CCCC2)nc(N2CCCC2)n1 | 8 | 33 | 8 | 58* | -30 | 16
CN(C)c1nc(N)nc(/C(C#N)=C/C2CC3C=CC2C3)n1 (centres undefined) | 67* | 4 | 0 | -7 | -3 | -3
CC[n+]1ccccc1/C=C1\Sc2ccc(C)cc2N1C | 1 | -33 | -1 | 1 | 79* | 13
CCOc1ccc(S(=O)(=O)Nc2cc(NS(=O)(=O)c3ccc(OCC)cc3)cc(C(=O)O)c2)cc1 | 16 | 17 | 1 | 32 | 55* | -3
O=C(c1ccccc1)c1c2c(cc3sc4ccccc4[n+]13)-c1cccc3cccc-2c13 | 69* | -18 | 3 | 58* | -4 | 10
NS(=O)(=O)c1ccc(Nc2nc(-c3ccc(F)cc3)cs2)cc1 | 3 | -3 | -4 | -6 | -3 | -5
COc1cccc(-c2cnc(C(O)c3c(C)ccc4ccccc34)[nH]2)c1 (centres undefined) | 1 | -8 | -1 | -1 | · | 1
Cn1cnnc1Sc1ccc(/C=C/C(=O)c2ccc(O)cc2)cc1[N+](=O)[O-] | 1 | 6 | 4 | -3 | 9 | 6
N=C1/C(=C\c2ccc(SCc3ccccc3)o2)C(=O)N=C2SC(CC(=O)N3CCOCC3)=NN12 | 5 | -3 | 2 | 10 | 15 | 19
NC(CSC(c1ccccc1)(c1ccccc1)c1ccccc1)C(=O)O (centres undefined) | 1 | 1 | 6 | 52* | 2 | 22
Cc1cnn(CCC(=O)NNC(=S)Nc2cccc(Cl)c2)c1 | 1 | 3 | 0 | 0 | 2 | 3
O=[N+]([O-])c1ccc(Cl)c2c1C1C=CCC1C(c1ccccn1)N2 (centres undefined) | 14 | 17 | 4 | 51* | -3 | 41*
O=C(NC1CCCN(Cc2ccc(Cl)cc2)C1)c1cccc(F)c1 (centres undefined) | -1 | -2 | -1 | -4 | -1 | -2
O=C1/C(=C\c2ccccn2)SC(=S)N1c1ccc(S(=O)(=O)Nc2nccs2)cc1 | 4 | 7 | 8 | -5 | 2 | 44*
O=C(O)c1cccc(N2C(=O)/C(=C/c3ccc(SCc4ccc(Cl)cc4)o3)SC2=S)c1 | 49 | 70* | 16 | 84* | 70* | 30
C=CCCC(=O)Nc1nc(C)c(-c2csc(Nc3cccc(OC)c3)n2)s1 | -1 | 78* | 0 | -44 | 6 | 28
C=C1C(=O)[C@]23C[C@H]1CC[C@H]2[C@]1(C)[C@@H](OC(C)=O)CC[C@@](C)(C(=O)OC)[C@H]1C[C@@H]3OC(C)=O | 0 | 2 | 0 | -19 | · | -1
Cc1cc(-c2csc(NC(=O)c3cccc(S(=O)(=O)N(C)C)c3)n2)c(C)n1-c1ccccc1 | 1 | 1 | 4 | -24 | -12 | 49*
COCCn1c(=NC(=O)c2cccs2)sc2cc(NC(C)=O)ccc21 | 0 | -1 | -1 | -6 | -5 | -9
Cc1nc2ccc(NC(=O)c3cc([N+](=O)[O-])cc([N+](=O)[O-])c3Cl)cc2s1 | 1 | 2 | 0 | -13 | -2 | 34*
O=C(CSc1nnnn1-c1ccccc1)Nc1ccccc1 | 0 | 1 | -2 | 1 | -2 | -4
CCOc1ccccc1C(=O)NCc1ccc2c(c1)OCO2 | 1 | 0 | 1 | 1 | -7 | -3
CCN(CC(=O)Nc1ccccc1OC)C(=O)CCc1ccccc1 | 0 | 40* | 1 | 1 | -6 | -5
O=C1/C(=C\c2cc([N+](=O)[O-])ccc2O)SC(=S)N1Cc1ccc(Cl)cc1 | 4 | 19 | -18 | 57* | -20 | -2
COc1cc(/C=N/NC(=O)c2cccnc2)ccc1OCC(=O)Nc1ccccc1Cl | 4 | 86* | 19 | 35 | 12 | -6
CCOc1ccc(Cl)cc1CNc1nnnn1CC | 0 | 11 | -1 | -1 | -1 | 4

Assay outcomes: PubChem BioAssay, Sanford-Burnham Center for Chemical Genomics
